Legend:
Type in all cases: cell-based
[1] = target: Sodium-dependent serotonin transporter (Homo sapiens, UniProt P31645); experiment: In vitro displacement of [3H]paroxetine from human serotonin transporter expressed in HEK293 cells
[2] = target: Sodium-dependent noradrenaline transporter (Homo sapiens, UniProt P23975); experiment: In vitro displacement of [3H]nisoxetine from human norepinephrine transporter expressed in HEK293 cells
Outline: (§1)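 Competitive binding using cloned human transporters expressed in HEK-293 cells. NET was labelled with [³H]nisoxetine and DAT with [³H]GBR12935, following a previously published procedure.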

[3] = target: Sodium-dependent dopamine transporter (Homo sapiens, UniProt Q01959); experiment: In vitro displacement of [3H]GBR-12935 from human dopamine transporter expressed in HEK293 cells; outline: as §1
Chain of Sodium-dependent dopamine transporter (Q01959 whole entry): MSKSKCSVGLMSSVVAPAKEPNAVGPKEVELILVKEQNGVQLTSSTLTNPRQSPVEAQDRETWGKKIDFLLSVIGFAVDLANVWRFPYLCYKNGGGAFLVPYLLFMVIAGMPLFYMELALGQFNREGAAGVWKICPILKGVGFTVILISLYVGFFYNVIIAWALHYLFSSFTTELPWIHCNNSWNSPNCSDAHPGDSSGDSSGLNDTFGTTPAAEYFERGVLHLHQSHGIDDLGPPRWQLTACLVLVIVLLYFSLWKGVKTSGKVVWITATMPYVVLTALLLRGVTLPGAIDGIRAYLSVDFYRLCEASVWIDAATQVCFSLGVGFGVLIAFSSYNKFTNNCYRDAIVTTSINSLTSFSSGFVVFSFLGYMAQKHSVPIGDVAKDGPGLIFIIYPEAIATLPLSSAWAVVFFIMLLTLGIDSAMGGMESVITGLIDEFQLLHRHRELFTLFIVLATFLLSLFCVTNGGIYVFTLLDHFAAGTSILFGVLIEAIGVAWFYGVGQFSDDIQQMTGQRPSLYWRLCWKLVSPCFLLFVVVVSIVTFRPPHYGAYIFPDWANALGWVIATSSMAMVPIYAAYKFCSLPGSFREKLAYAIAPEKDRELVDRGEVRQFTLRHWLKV

Chain of Sodium-dependent serotonin transporter (P31645 whole entry): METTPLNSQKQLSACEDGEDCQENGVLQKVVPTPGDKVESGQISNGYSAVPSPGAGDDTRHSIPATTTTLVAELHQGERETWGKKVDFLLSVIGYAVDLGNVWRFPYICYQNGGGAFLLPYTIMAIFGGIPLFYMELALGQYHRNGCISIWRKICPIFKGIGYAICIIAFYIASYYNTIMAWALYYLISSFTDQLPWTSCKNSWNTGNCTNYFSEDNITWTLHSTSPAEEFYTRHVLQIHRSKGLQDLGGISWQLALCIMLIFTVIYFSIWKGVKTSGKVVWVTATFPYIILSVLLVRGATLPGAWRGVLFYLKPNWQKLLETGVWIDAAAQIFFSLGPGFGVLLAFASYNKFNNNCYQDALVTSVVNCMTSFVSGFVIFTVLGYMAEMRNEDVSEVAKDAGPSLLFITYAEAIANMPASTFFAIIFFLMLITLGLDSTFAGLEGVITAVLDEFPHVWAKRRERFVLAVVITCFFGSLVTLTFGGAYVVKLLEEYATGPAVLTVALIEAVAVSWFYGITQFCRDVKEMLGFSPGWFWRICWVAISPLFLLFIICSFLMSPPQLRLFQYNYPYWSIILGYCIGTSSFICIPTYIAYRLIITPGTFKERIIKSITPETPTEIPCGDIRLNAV
Chain of Sodium-dependent noradrenaline transporter (P23975 whole entry): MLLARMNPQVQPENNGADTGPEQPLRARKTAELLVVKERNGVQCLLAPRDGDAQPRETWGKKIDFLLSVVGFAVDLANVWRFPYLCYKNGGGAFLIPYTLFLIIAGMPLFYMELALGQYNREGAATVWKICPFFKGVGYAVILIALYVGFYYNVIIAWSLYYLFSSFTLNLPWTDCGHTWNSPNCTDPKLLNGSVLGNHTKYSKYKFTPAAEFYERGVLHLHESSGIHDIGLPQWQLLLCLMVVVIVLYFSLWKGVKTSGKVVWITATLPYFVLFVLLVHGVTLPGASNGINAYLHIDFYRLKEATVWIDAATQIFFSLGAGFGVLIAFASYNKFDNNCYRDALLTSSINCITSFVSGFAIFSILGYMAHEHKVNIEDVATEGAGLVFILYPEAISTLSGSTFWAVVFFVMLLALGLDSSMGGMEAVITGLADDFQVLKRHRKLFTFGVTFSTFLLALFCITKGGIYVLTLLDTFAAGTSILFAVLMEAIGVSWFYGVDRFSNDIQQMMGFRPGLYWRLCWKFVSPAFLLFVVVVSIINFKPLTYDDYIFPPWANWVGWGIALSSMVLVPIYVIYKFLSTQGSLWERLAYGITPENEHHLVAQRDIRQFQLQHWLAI

| Ki [1] [nM] | Ki [2] [nM] | Ki [3] [nM] | Structure (SMILES) |
| --- | --- | --- | --- |
| 1.07 | – | – | CN(C)Cc1ccccc1Sc1ccc(I)cc1N |
| 179 | 7040 | > 10000 | Cc1cc(N)c(Sc2ccccc2CN(C)C)cc1F |

From ChEMBL document CHEMBL1145212, “Fluorinated diaryl sulfides as serotonin transporter ligands: synthesis, structure-activity relationship study, and in vivo evaluation of fluorine-18-labeled compounds as PET imaging agents” (J Med Chem, 2005)
